Series [1] in a line: Cmax in C57BL/6 mouse at 5 mg/kg, iv measured upto 24 hrs by LC-MS/MS analysis. The series is classed as ADME, organism-based. Details: dose 5 mg/kg, route intravenous. As to conditions: in vivo. In short, it runs like this:
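Full PK run by a contract lab. Dosing was 50 mg/kg p.o. in water and 10% SBE-β-CD/PEG-400 (9:1 v/v), and 5 mg/kg i.v. Sampling at 0.25, 0.5, 1, 2, 4, 8 and 24 h (N = 5). Plasma samples were diluted in 50% acetonitrile and quantified by LC-MS/MS against standards serially diluted in 50% acetonitrile. Brain was also sampled after the oral dose.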

Series [2] can be described thus: Drug concentration in C57BL/6 mouse brain at 100 mg/kg, po measured after 2 hrs by LC/MS-MS analysis. It is filed as ADME, organism-based. The settings on record: read-out: Drug uptake. An outline of the steps: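 PK screen in female C57BL/6 mice (N = 3 per time point). Dosed by gavage at 100 mg/kg in HPβD/PEG-400. Plasma and brain were taken from perfused mice at 30 and 120 min. Quantified by LC-MS/MS in MRM mode, with standard curves in each matrix and a common internal standard. Values are mean and s.d.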

A short description of series [3]: AUClast/D in CD-1 mouse at 5 mg/kg, iv measured upto 24 hrs by LC-MS/MS analysis. The settings on record: in vivo.

What is called Cmax is the maximum level reached in the sampled fluid or tissue. In series [1], `Cc1cc(F)cc(C)c1C(=O)c1sc2cc(O)ccc2c1Oc1ccc(OC2CN(CCCF)C2)cc1` displayed a Cmax of 1590 ng/mL. In addition, in series [2], the concentration at 2 h is 1250 nM. This compound showed an AUClast/dose in series [3] of 153 ng·h/mL.

These data come from ChEMBL document CHEMBL4354825, “Design and Synthesis of Basic Selective Estrogen Receptor Degraders for Endocrine Therapy Resistant Breast Cancer” (J Med Chem, 2019).
